Source: ChEMBL document CHEMBL2169847, “New tricks for an old natural product: discovery of highly potent evodiamine derivatives as novel antitumor agents by systemic structure-activity relationship analysis and biological evaluations” (J Med Chem, 2012)

How the values were obtained:
Assay type in all cases: functional
MDA-MB-435 = assay: Cytotoxicity against human MDA-MB-435 cells incubated for 72 hrs by MTT assay; conditions: MDA-MB-435, 72 h
Summary of the method: (§1)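 MTT assay. Cells seeded at 5 × 10³/well and grown 24 h at 37 °C, 5% CO₂. Compounds added at several concentrations in triplicate wells, with 0.1% DMSO control, for 72 h. MTT then added for 4 h, formazan dissolved in DMSO, and absorbance read at 570 nm. GI₅₀ by Logit method; three experiments.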

HCT-116 = assay: Cytotoxicity against human HCT116 cells incubated for 72 hrs by MTT assay; conditions: HCT-116, 72 h; summary of the method: as §1
A549 = assay: Cytotoxicity against human A549 cells incubated for 72 hrs by MTT assay; conditions: A549, 72 h; summary of the method: as §1

## CN1c2ccccc2CN2CCc3c([nH]c4ccccc34)C21 (stereo unspecified)
MDA-MB-435
  GI50: 16.2 µM
HCT-116
  GI50: > 200 µM
A549
  GI50: > 200 µM

## COc1ccc2c(c1)c1c(n2C(=O)c2ccc(Cl)cc2)C2N(CC1)C(=O)c1ccccc1N2C (stereo unspecified)
MDA-MB-435
  GI50: 11.8 µM
HCT-116
  GI50: 71 µM
A549
  GI50: 87.2 µM

## Cc1cccc2c1C(=O)N1CCc3c([nH]c4ccccc34)C1N2C (stereo unspecified)
MDA-MB-435
  GI50: 20.2 µM
HCT-116
  GI50: 13.1 µM
A549
  GI50: 14.3 µM

## COc1cc2c(cc1OC)N(C)C1c3[nH]c4ccccc4c3CCN1C2=O (stereo unspecified)
MDA-MB-435
  GI50: 8.97 µM
HCT-116
  GI50: > 200 µM
A549
  GI50: > 200 µM

## CN1c2cccc(Cl)c2C(=O)N2CCc3c([nH]c4ccccc34)C21 (stereo unspecified)
MDA-MB-435
  GI50: 1.43 µM
HCT-116
  GI50: 4.56 µM
A549
  GI50: 5.65 µM

## COc1ccc2[nH]c3c(c2c1)CCN1C(=S)c2ccccc2N(C)C31 (stereo unspecified)
MDA-MB-435
  GI50: 3.69 µM
HCT-116
  GI50: 21.4 µM
A549
  GI50: 106 µM

## CN1c2ccccc2CN2CCc3c(n(C(=O)c4ccc(Cl)cc4)c4ccccc34)C21 (stereo unspecified)
MDA-MB-435
  GI50: 96 µM
HCT-116
  GI50: > 200 µM
A549
  GI50: > 200 µM

## CN1c2ccccc2C(=O)N2CCc3c([nH]c4ccc(I)cc34)C21 (stereo unspecified)
MDA-MB-435
  GI50: 0.26 µM
HCT-116
  GI50: 0.78 µM
A549
  GI50: 11.4 µM

## CN1c2ccccc2C(=O)N2CCc3c([nH]c4ccc(Cl)cc34)C21 (stereo unspecified)
MDA-MB-435
  GI50: > 200 µM
HCT-116
  GI50: > 200 µM
A549
  GI50: > 200 µM

## COc1ccc2c(c1)N(C)C1c3[nH]c4ccccc4c3CCN1C2=O (stereo unspecified)
MDA-MB-435
  GI50: > 200 µM
HCT-116
  GI50: > 200 µM
A549
  GI50: > 200 µM

## CN1c2ccc(N3CCC3)cc2C(=O)N2CCc3c([nH]c4ccccc34)C21 (stereo unspecified)
MDA-MB-435
  GI50: 0.2 µM
HCT-116
  GI50: 3.85 µM
A549
  GI50: > 200 µM

## CN1c2cc(Cl)ccc2C(=O)N2CCc3c([nH]c4ccccc34)C21 (stereo unspecified)
MDA-MB-435
  GI50: > 200 µM
HCT-116
  GI50: > 200 µM
A549
  GI50: > 200 µM

## CN1c2ccccc2C(=O)N2CCc3c([nH]c4ccc(OCC5CO5)cc34)C21 (stereo unspecified)
MDA-MB-435
  GI50: 0.61 µM
HCT-116
  GI50: 2.98 µM
A549
  GI50: 48.9 µM

## CN1c2ccc([N+](=O)[O-])cc2C(=O)N2CCc3c([nH]c4ccccc34)C21 (stereo unspecified)
MDA-MB-435
  GI50: > 200 µM
HCT-116
  GI50: > 200 µM
A549
  GI50: > 200 µM

## COc1ccc2c(c1)C(=O)N1CCc3c([nH]c4ccccc34)C1N2C (stereo unspecified)
MDA-MB-435
  GI50: 0.29 µM
HCT-116
  GI50: 1.25 µM
A549
  GI50: 0.94 µM

## COc1ccc2[nH]c3c(c2c1)CCN1C(=O)c2cc(F)ccc2N(C)C31 (stereo unspecified)
MDA-MB-435
  GI50: < 0.003 µM
HCT-116
  GI50: 0.78 µM
A549
  GI50: 200 µM

## CN1c2ccc(I)cc2C(=O)N2CCc3c([nH]c4ccccc34)C21 (stereo unspecified)
MDA-MB-435
  GI50: 2.94 µM
HCT-116
  GI50: > 200 µM
A549
  GI50: > 200 µM

## CN1c2ccccc2C(=O)N2CCc3c([nH]c4ccc([N+](=O)[O-])cc34)C21 (stereo unspecified)
MDA-MB-435
  GI50: > 200 µM
HCT-116
  GI50: > 200 µM
A549
  GI50: > 200 µM

## O=C1c2cc(F)ccc2NC2c3[nH]c4ccccc4c3CCN12 (stereo unspecified)
MDA-MB-435
  GI50: > 200 µM
HCT-116
  GI50: > 200 µM
A549
  GI50: > 200 µM

## COc1cccc2c1C(=O)N1CCc3c([nH]c4ccccc34)C1N2C (stereo unspecified)
MDA-MB-435
  GI50: 22.3 µM
HCT-116
  GI50: 19.7 µM
A549
  GI50: 128 µM

## C#CCOc1ccc2[nH]c3c(c2c1)CCN1C(=O)c2ccccc2N(C)C31 (stereo unspecified)
MDA-MB-435
  GI50: 4.39 µM
HCT-116
  GI50: 14 µM
A549
  GI50: > 200 µM

## Cc1ccc2c(c1)c1c(n2C(=O)c2ccc(Cl)cc2)C2N(CC1)C(=O)c1ccccc1N2C (stereo unspecified)
MDA-MB-435
  GI50: 1.14 µM
HCT-116
  GI50: 11.4 µM
A549
  GI50: > 200 µM

## CCCOc1ccc2[nH]c3c(c2c1)CCN1C(=O)c2ccccc2N(C)C31 (stereo unspecified)
MDA-MB-435
  GI50: 3.07 µM
HCT-116
  GI50: 8.05 µM
A549
  GI50: > 200 µM

## CN1c2ccccc2C(=O)N2CCc3c(n(C(=O)c4ccc(Cl)cc4)c4ccc(O)cc34)C21 (stereo unspecified)
MDA-MB-435
  GI50: < 0.002 µM
HCT-116
  GI50: 0.05 µM
A549
  GI50: 26.6 µM

## CN1c2ccccc2C(=S)N2CCc3c(n(C(=O)c4ccc(Cl)cc4)c4ccccc34)C21 (stereo unspecified)
MDA-MB-435
  GI50: > 200 µM
HCT-116
  GI50: > 200 µM
A549
  GI50: > 200 µM

## COc1ccc2c(c1)C(=O)N1CCc3c([nH]c4ccc(O)cc34)C1N2C (stereo unspecified)
MDA-MB-435
  GI50: 0.66 µM
HCT-116
  GI50: 0.07 µM
A549
  GI50: 1.6 µM

## COc1ccc2c(c1)C(=O)N1CCc3c([nH]c4ccc(OC)cc34)C1N2C (stereo unspecified)
MDA-MB-435
  GI50: 9.8 µM
HCT-116
  GI50: 0.033 µM
A549
  GI50: > 200 µM

## CN1c2ccc(NC(=O)C3CC3)cc2C(=O)N2CCc3c([nH]c4ccccc34)C21 (stereo unspecified)
MDA-MB-435
  GI50: > 200 µM
HCT-116
  GI50: 187 µM
A549
  GI50: > 200 µM

## CN1c2ccccc2C(=O)N2CCc3c(n(C(=O)c4ccc(Cl)cc4)c4ccc(Br)cc34)C21 (stereo unspecified)
MDA-MB-435
  GI50: 38.7 µM
HCT-116
  GI50: 19.7 µM
A549
  GI50: 22.5 µM

## CN1c2ccccc2C(=O)N2CCc3c([nH]c4ccc(Br)cc34)C21 (stereo unspecified)
MDA-MB-435
  GI50: 37.6 µM
HCT-116
  GI50: > 200 µM
A549
  GI50: > 200 µM

## Cc1ccc2[nH]c3c(c2c1)CCN1C(=O)c2ccccc2N(C)C31 (stereo unspecified)
MDA-MB-435
  GI50: > 200 µM
HCT-116
  GI50: > 200 µM
A549
  GI50: > 200 µM

## O=c1c2cc(F)ccc2nc2n1CCc1c-2[nH]c2ccccc12
MDA-MB-435
  GI50: 15.9 µM
HCT-116
  GI50: 20 µM
A549
  GI50: 47.2 µM

## O=C1c2ccccc2OC2c3c(c4ccccc4n3C(=O)c3ccc(Cl)cc3)CCN12 (stereo unspecified)
MDA-MB-435
  GI50: > 200 µM
HCT-116
  GI50: > 200 µM
A549
  GI50: > 200 µM

## CN1c2ccccc2C(=O)N2CCc3c([nH]c4c([N+](=O)[O-])cc([N+](=O)[O-])cc34)C21 (stereo unspecified)
MDA-MB-435
  GI50: 0.16 µM
HCT-116
  GI50: > 200 µM
A549
  GI50: > 200 µM

## CN1c2ccccc2C(=O)N2CCc3c([nH]c4ccc(OCc5ccccc5)cc34)C21 (stereo unspecified)
MDA-MB-435
  GI50: 41.2 µM
HCT-116
  GI50: > 200 µM
A549
  GI50: > 200 µM

## Cc1ccc2c(c1)C(=O)N1CCc3c([nH]c4ccccc34)C1N2C (stereo unspecified)
MDA-MB-435
  GI50: 0.32 µM
HCT-116
  GI50: 0.61 µM
A549
  GI50: 32.2 µM

## COc1ccc2[nH]c3c(c2c1)CCN1C(=O)c2ccccc2N(C)C31 (stereo unspecified)
MDA-MB-435
  GI50: 8.97 µM
HCT-116
  GI50: > 200 µM
A549
  GI50: > 200 µM

## O=C1c2ccccc2OC2c3[nH]c4ccccc4c3CCN12 (stereo unspecified)
MDA-MB-435
  GI50: 3.13 µM
HCT-116
  GI50: 3.03 µM
A549
  GI50: 2.4 µM

## COc1ccc2c(c1)C(=O)N1CCc3c(n(C(=O)c4ccc(Cl)cc4)c4ccccc34)C1N2C (stereo unspecified)
MDA-MB-435
  GI50: 184 µM
HCT-116
  GI50: 88.7 µM
A549
  GI50: > 200 µM

## COc1ccc2[nH]c3c(c2c1)CCN1C(=O)c2cc(F)ccc2NC31 (stereo unspecified)
MDA-MB-435
  GI50: 18.5 µM
HCT-116
  GI50: 26.7 µM
A549
  GI50: 60.1 µM

## CC(=O)Nc1ccc2c(c1)C(=O)N1CCc3c([nH]c4ccccc34)C1N2C (stereo unspecified)
MDA-MB-435
  GI50: 59.1 µM
HCT-116
  GI50: 70.5 µM
A549
  GI50: > 200 µM

## COc1ccc2[nH]c3c(c2c1)CCN1C(=O)c2cc([N+](=O)[O-])ccc2N(C)C31 (stereo unspecified)
MDA-MB-435
  GI50: > 200 µM
HCT-116
  GI50: 0.15 µM
A549
  GI50: > 200 µM

## CN1c2ccccc2C(=O)N2CCc3c(n(C(=O)c4ccc(Cl)cc4)c4ccc(Cl)cc34)C21 (stereo unspecified)
MDA-MB-435
  GI50: 72.7 µM
HCT-116
  GI50: > 200 µM
A549
  GI50: > 200 µM

## CN1c2cccc(F)c2C(=O)N2CCc3c([nH]c4ccccc34)C21 (stereo unspecified)
MDA-MB-435
  GI50: 42.6 µM
HCT-116
  GI50: > 200 µM
A549
  GI50: 200 µM

## COc1ccc2[nH]c3c(c2c1)CCn1c-3nc2ccc(F)cc2c1=O
MDA-MB-435
  GI50: > 200 µM
HCT-116
  GI50: 138 µM
A549
  GI50: > 200 µM

## CCOc1ccc2[nH]c3c(c2c1)CCN1C(=O)c2ccccc2N(C)C31 (stereo unspecified)
MDA-MB-435
  GI50: 5.93 µM
HCT-116
  GI50: 19.2 µM
A549
  GI50: > 200 µM

## C#CCN(CC#C)c1ccc2c(c1)C(=O)N1CCc3c([nH]c4ccccc34)C1N2C (stereo unspecified)
MDA-MB-435
  GI50: 2.03 µM
HCT-116
  GI50: 0.21 µM
A549
  GI50: > 200 µM

## CN1c2ccccc2C(=O)N2CCc3c([nH]c4ccc(OC(=O)C5CC5)cc34)C21 (stereo unspecified)
MDA-MB-435
  GI50: 0.08 µM
HCT-116
  GI50: 0.01 µM
A549
  GI50: 1.9 µM

## CCc1c2c(nc3ccc(OC(=O)N4CCC(N5CCCCC5)CC4)cc13)-c1cc3c(c(=O)n1C2)COC(=O)[C@]3(O)CC [IRINOTECAN]
MDA-MB-435
  GI50: 12.2 µM
HCT-116
  GI50: 7.1 µM
A549
  GI50: 5 µM

## CN1c2ccc(Br)cc2C(=O)N2CCc3c([nH]c4ccccc34)C21 (stereo unspecified)
MDA-MB-435
  GI50: 1.5 µM
HCT-116
  GI50: 14.1 µM
A549
  GI50: 14.5 µM

## COc1ccc2[nH]c3c(c2c1)CCN1C(=O)c2cc(Cl)ccc2N(C)C31 (stereo unspecified)
MDA-MB-435
  GI50: 2 µM
HCT-116
  GI50: 0.004 µM
A549
  GI50: 13 µM

## CN1c2ccccc2C(=S)N2CCc3c([nH]c4ccccc34)C21 (stereo unspecified)
MDA-MB-435
  GI50: 12.2 µM
HCT-116
  GI50: 46.5 µM
A549
  GI50: 90.7 µM
